Results from ChEMBL document CHEMBL4393718, “Synthesis, biological evaluation and computational study of novel isoniazid containing 4H-Pyrimido[2,1-b]benzothiazoles derivatives” (2019).
Converted amounts (≈) assume the structure as drawn.

Assays:
Type in all cases: functional
Micrococcus luteus [1] = experiment: Activity index, ratio of IZ for test compound to IZ for streptomycin for antimicrobial activity against Micrococcus luteus MTCC 11948 incubated for 24 hrs by well diffusion method
Summary of the method: (§1)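 Well diffusion on nutrient agar plates. The activity index is the mean inhibition zone of the derivative divided by the inhibition zone of the standard antibiotic.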

[2] = tested on: Mycobacterium tuberculosis; experiment: Antitubercular activity against Mycobacterium tuberculosis H37Rv incubated for 42 days by Lowensteine-Jensen method
Escherichia coli [3] = experiment: Activity index, ratio of IZ for test compound to IZ for streptomycin for antimicrobial activity against Escherichia coli MTCC 1610 incubated for 24 hrs by well diffusion method; summary of the method: as §1
[4] = tested on: Mycobacterium tuberculosis; experiment: Antitubercular activity against Mycobacterium tuberculosis H37Rv assessed as viable colony forming unit at 1000 ug/ml incubated for 42 days by Lowensteine-Jensen method (reference value: 123 CFU)
Bacillus cereus [5] = experiment: Antimicrobial activity against Bacillus cereus MTCC 8558 incubated for 24 hrs by well diffusion method
Summary of the method: (§2)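 Well diffusion assay on nutrient agar plates. The read-out is the mean inhibition zone diameter in mm.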

[6] = tested on: Mycobacterium tuberculosis; experiment: Antitubercular activity against Mycobacterium tuberculosis H37Rv assessed as reduction in viable colony forming unit at 1000 ug/ml incubated for 42 days by Lowensteine-Jensen method relative to control
Summary of the method: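 H37Rv cultured on Lowenstein-Jensen medium with compound or untreated control; colony forming units counted on the L-J medium. Percent inhibition = (Cc − Ct)/Cc × 100, where c is control and t is test.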

Bacillus cereus [7] = experiment: Activity index, ratio of IZ for test compound to IZ for streptomycin for antimicrobial activity against Bacillus cereus MTCC 8558 incubated for 24 hrs by well diffusion method; summary of the method: as §1
Micrococcus luteus [8] = experiment: Antimicrobial activity against Micrococcus luteus MTCC 11948 incubated for 24 hrs by well diffusion method; summary of the method: as §2
Klebsiella aerogenes [9] = experiment: Activity index, ratio of IZ for test compound to IZ for streptomycin for antimicrobial activity against Enterobacter aerogenes MTCC 8558 incubated for 24 hrs by well diffusion method; summary of the method: as §1
Klebsiella aerogenes [10] = experiment: Antimicrobial activity against Enterobacter aerogenes MTCC 8558 incubated for 24 hrs by well diffusion method; summary of the method: as §2
Escherichia coli [11] = experiment: Antimicrobial activity against Escherichia coli MTCC 1610 incubated for 24 hrs by well diffusion method; summary of the method: as §2

Row | Compound | Activity_index (Micrococcus luteus [1]) | MIC [2] [µg/mL] | Activity_index (Escherichia coli [3]) | Activity [4] [CFU] | inhibition zone (IZ) (Bacillus cereus [5]) [mm] | inhibition at 1000 µg/mL [6] [%] | Activity_index (Bacillus cereus [7]) | inhibition zone (IZ) (Micrococcus luteus [8]) [mm] | Activity_index (Klebsiella aerogenes [9]) | inhibition zone (IZ) (Klebsiella aerogenes [10]) [mm] | inhibition zone (IZ) (Escherichia coli [11]) [mm]
1 | CC1=C(C(=O)NNC(=O)c2ccncc2)C(c2ccccn2)N2C(=N1)Sc1cc(C)ccc12 (stereo unspecified) | 0.792 | 500 (≈ 1100 µM) | 0.875 | 56 | 19 | 54.5 | 0.792 | 19 | 0.625 | 15 | 21
2 | CC1=C(C(=O)NNC(=O)c2ccncc2)C(c2ccccn2)N2C(=N1)Sc1cc([N+](=O)[O-])ccc12 (stereo unspecified) | 0.583 | 250 (≈ 513 µM) | 0.667 | 53 | 24 | 56.9 | 1 | 14 | 0.708 | 17 | 16
3 | NNC(=O)c1ccncc1 [ISONIAZID] |  | 0.2 (≈ 1.46 µM) |  | 1 |  | 99.2 |  |  |  |  | 
4 | CC1=C(C(=O)NNC(=O)c2ccncc2)C(c2ccccn2)N2C(=N1)Sc1cccc(Cl)c12 (stereo unspecified) | 0.708 | 50 (≈ 105 µM) | 0.917 | 23 | 16 | 81.3 | 0.667 | 17 | 0.75 | 18 | 22
5 | CC1=C(C(=O)NNC(=O)c2ccncc2)C(c2ccccn2)N2C(=N1)Sc1cc(OC(F)(F)F)ccc12 (stereo unspecified) | 0.75 | 6.25 (≈ 11.9 µM) | 0.792 | 25 | 19 | 79.7 | 0.792 | 18 | 0.917 | 22 | 19
6 | CC1=C(C(=O)NNC(=O)c2ccncc2)C(c2ccccn2)N2C(=N1)Sc1cc(Br)ccc12 (stereo unspecified) | 0.625 | 62.5 (≈ 120 µM) | 0.792 | 33 | 18 | 73.2 | 0.75 | 15 | 0.833 | 20 | 19
7 | CC1=C(C(=O)NNC(=O)c2ccncc2)C(c2ccccn2)N2C(=N1)Sc1ccccc12 (stereo unspecified) | 0.833 | 125 (≈ 282 µM) | 0.542 | 37 | 22 | 69.9 | 0.917 | 20 | 0.792 | 19 | 13
8 | CCOc1ccc2c(c1)SC1=NC(C)=C(C(=O)NNC(=O)c3ccncc3)C(c3ccccn3)N12 (stereo unspecified) | 0.958 | 62.5 (≈ 128 µM) | 0.542 | 45 | 18 | 63.4 | 0.75 | 23 | 1.042 | 25 | 13
9 | CC1=C(C(=O)NNC(=O)c2ccncc2)C(c2ccccn2)N2C(=N1)Sc1cc(C)c(C)cc12 (stereo unspecified) | 0.792 | 12.5 (≈ 26.6 µM) | 0.625 | 22 | 19 | 82.1 | 0.792 | 19 | 0.792 | 19 | 15
10 | COc1cccc2c1N1C(=NC(C)=C(C(=O)NNC(=O)c3ccncc3)C1c1ccccn1)S2 (stereo unspecified) | 0.708 | 125 (≈ 265 µM) | 0.708 | 61 | 26 | 50.4 | 1.083 | 17 | 0.958 | 23 | 17
11 | CC1=C(C(=O)NNC(=O)c2ccncc2)C(c2ccccn2)N2C(=N1)Sc1cc(F)ccc12 (stereo unspecified) | 0.792 | 25 (≈ 54.3 µM) | 1 | 24 | 12 | 80.5 | 0.5 | 19 | 0.792 | 19 | 24
12 | CC1=C(C(=O)NNC(=O)c2ccncc2)C(c2ccccn2)N2C(=N1)Sc1cccc(C)c12 (stereo unspecified) | 0.958 | 1000 (≈ 2190 µM) | 0.708 | 65 | 23 | 47.1 | 0.958 | 23 | 0.958 | 23 | 17
13 | CC1=C(C(=O)NNC(=O)c2ccncc2)C(c2ccccn2)N2C(=N1)Sc1cc(O)ccc12 (stereo unspecified) | 0.667 | 100 (≈ 218 µM) | 1 | 39 | 24 | 68.3 | 1 | 16 | 0.833 | 20 | 24
14 | COc1ccc2c(c1)SC1=NC(C)=C(C(=O)NNC(=O)c3ccncc3)C(c3ccccn3)N12 (stereo unspecified) | 0.917 | 500 (≈ 1060 µM) | 0.625 | 62 | 15 | 49.6 | 0.625 | 22 | 0.917 | 22 | 15
15 | CC1=C(C(=O)NNC(=O)c2ccncc2)C(c2ccccn2)N2C(=N1)Sc1cc(Cl)ccc12 (stereo unspecified) | 0.667 | 125 (≈ 262 µM) | 0.75 | 35 | 17 | 71.5 | 0.708 | 16 | 0.667 | 16 | 18
16 | CN[C@@H]1[C@H](O[C@H]2[C@H](O[C@H]3[C@H](O)[C@@H](O)[C@H](N=C(N)N)[C@@H](O)[C@@H]3N=C(N)N)O[C@@H](C)[C@]2(O)C=O)O[C@@H](CO)[C@H](O)[C@H]1O [STREPTOMYCIN] |  |  |  |  | 24 |  |  | 24 |  | 24 | 24
